Series [1] is described as follows: Cytotoxicity in African green monkey Vero E6 cells assessed as reduction in cell viability. It is filed as cell-based, Vero C1008. To be noted: chlorocebus sabaeus.
Series [2] is described as follows: Selectivity index, ratio of CC50 for cytotoxicity in African green monkey Vero E6 cells to EC50 for Antiviral activity against Zika virus infected in Vero E6 cells. It is filed as toxicity, cell-based, Vero C1008. To be noted: read-out: Ratio CC50/EC50.
The test system of series [3] is Hepatitis C virus. Briefly: Antiviral activity against HCV J6/JFH/JC1 infected in human Huh7.5 cells incubated for 72 hrs by In-Cell Western assay. It is filed as functional, organism-based, Hepacivirus hominis. To be noted: J6/JFH/JC1, Huh7.5, 72 h. Put shortly: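 Huh7.5 cells infected with HCVcc (MOI 0.1) and treated with compound at the same time for 72 h. Cells fixed with PFA, permeabilized, then stained for HCV Core and GAPDH with IR-dye secondaries. Core signal normalized to GAPDH. Eight-step 1:5 dilutions in triplicate; EC50 by Reed & Muench; mean of three experiments.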

A short description of series [4]: Selectivity index, ratio of CC50 for cytotoxicity in human Huh7.5 cells assessed as reduction in cell viability incubated for 96 hrs by MTT assay to EC50 for antiviral activity against HCV J6/JFH/JC1 infected in human Huh7.5 cells incubated for 72 hrs by In-Cell Western assay. It is filed as toxicity, cell-based. To be noted: read-out: Ratio CC50/EC50. The method, boiled down: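 HCVcc (MOI=0.1) infected Huh7.5 cells co-treated with eight-step 1:5 serial dilutions, triplicate wells. After 72 h, fixed, permeabilized, and stained for HCV Core and GAPDH with IR-dye secondaries. Core normalized to GAPDH. CC50 came from MTT at 96 h in uninfected Huh7.5 cells. EC50/CC50 were derived by Reed & Muench, mean ± SD of three independent experiments.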
(In general: Tetrazolium assays rely on reduction of a dye to a coloured formazan, in cell work by metabolically active cells.)

Series [5] in a line: Cytotoxicity in human Huh7.5 cells assessed as reduction in cell viability incubated for 96 hrs by MTT assay. It is filed as cell-based. Put shortly: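 Huh7.5 cells seeded 24 h before compound addition. Viability read by MTT at 96 h. Eight-step 1:5 serial dilutions in triplicate; CC50 by Reed & Muench; three independent experiments.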
A short description of series [6]: Oral bioavailability in Sprague-Dawley rat 15 mg/kg measured after 0.25 to 72 hrs by LC-MS/MS analysis. To be noted: in vivo. It is filed as ADME, organism-based.
Series [7] relates to Hepatitis C virus. Briefly: Antiviral activity against HCV J6/JFH/JC1 infected in human Huh7.5 cells assessed as reduction in viral RNA levels incubated for 72 hrs by qRT-PCR analysis. To be noted: for EC50: J6/JFH/JC1, Huh7.5, 72 h. It is filed as functional, organism-based, Hepacivirus hominis. The method, boiled down: (§1)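 Huh7.5 cells seeded 24 h, then infected with wild-type (or mutant) HCV with compound added at the same time. Incubated 72 h. Intracellular HCV RNA measured by qRT-PCR, 2^-ΔCt method, normalized to GAPDH. Eight-step 1:5 serial dilutions in triplicate; EC50 by Reed & Muench; three independent experiments.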
In general terms: Quantitative PCR measures a nucleic acid by following its amplification.

Series [8] concerns Hepatitis C virus. Briefly: Antiviral activity against HCV genotype 2a pseudoparticle infected in human Huh7.5 cells assessed as reduction in viral replication at 2 to 4 uM. It is filed as functional, organism-based. To be noted: Hepacivirus hominis, subtype 2a. Put shortly:
(§2)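 Genotype 1b or 2a HCV pseudoparticles made by co-transfecting HEK 293T cells with envelope and luciferase-reporter HIV plasmids; input standardized by luciferase. Huh7.5 cells co-incubated with compound and HCVpp for 4 h at 37°C, washed, then luciferase read at 72 h.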

Series [9] concerns Hepatitis C virus. Briefly: Antiviral activity against HCV genotype 1b pseudoparticle infected in human Huh7.5 cells assessed as reduction in viral replication at 2 to 4 uM. It is filed as functional, organism-based. To be noted: Hepacivirus hominis, subtype 1b. Put shortly:
as §2

Series [10] can be described thus: Cytotoxicity in MDCK cells assessed as reduction in cell viability. The note with it: dog. It is filed as cell-based, Canis lupus familiaris.
For series [11], the system named is Influenza A virus. Briefly: Antiviral activity against influenza A virus H3N2/95-359 infected in MDCK cells assessed as reduction in virus-induced cytopathic effect incubated for 48 hrs by Reed-Muench method. It is filed as functional, organism-based. The note with it: H3N2/95-359, MDCK.
Series [12] is described as follows: Selectivity index, ratio of CC50 for cytotoxicity in MDCK cells to EC50 for Antiviral activity against influenza A virus H3N2/95-359 infected in MDCK cells. It is filed as toxicity, cell-based. The note with it: dog, read-out: Ratio CC50/EC50.
Series [13] deals with Hepatitis C virus. Briefly: Antiviral activity against HCV GS4.3 infected in human Huh7.5 cells assessed as reduction in viral NS3 protein levels at 1 uM incubated for 72 hrs by Western blot assay. To be noted: Hepacivirus hominis. It is filed as functional, organism-based. A general note: A western blot detects proteins with antibodies after separation by electrophoresis.

For series [14], the system named is Hepatitis C virus. Briefly: Antiviral activity against HCV GS4.3 infected in human Huh7.5 cells assessed as reduction in viral replication at 0.3125 to 5 uM simultaneously treated with viral infection for 4 hrs and measured after 72 hrs by In-Cell Western assay. It is filed as functional, organism-based. To be noted: Hepacivirus hominis. Put shortly: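 Huh7.5 cells infected with HCV while incubated with compound, either for 4 h across a concentration series or at 1.0 µM for varied times down to 15 min. Supernatant then replaced with fresh medium. Intracellular Core protein measured by In-Cell Western at 72 h.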

The test system of series [15] is Hepatitis C virus. Briefly: Antiviral activity against HCV genotype 2a pseudoparticle infected in human Huh7.5 cells assessed as reduction in viral replication at 10 uM. To be noted: Hepacivirus hominis, subtype 2a. It is filed as functional, organism-based. The method, boiled down: as §2
For series [16], the system named is Hepatitis C virus. Briefly: Antiviral activity against HCV genotype 1b pseudoparticle infected in human Huh7.5 cells assessed as reduction in viral replication at 10 uM. It is filed as functional, organism-based. To be noted: Hepacivirus hominis, subtype 1b. Put shortly:
as §2

Series [17] deals with Hepatitis C virus. Briefly: Antiviral activity against HCV expressing NS3 A156T mutant by qRT-PCR analysis based by Reed-Muench method. It is filed as functional, organism-based, Hepacivirus hominis. Put shortly:
(§3)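 Huh7.5 cells seeded at 3×10^4/cm², infected 24 h later with wild-type or mutant HCV stock while compound or solvent was added at the same time. Intracellular HCV RNA measured by qRT-PCR at 72 h, normalised to GAPDH, 2^-ΔCT method. EC50 by Reed & Muench from eight-step 1:5 serial dilutions, triplicate wells.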

Series [18] relates to Hepatitis C virus. Briefly: Antiviral activity against wild type HCV by qRT-PCR analysis based by Reed-Muench method. It is filed as functional, organism-based, Hepacivirus hominis. The method, boiled down:
as §1

Series [19] in a line: Selectivity index, ratio of CC50 for cytotoxicity in human Huh7.5 cells assessed as reduction in cell viability incubated for 96 hrs by MTT assay to EC50 antiviral activity against HCV J6/JFH/JC1 infected in human Huh7.5 cells assessed as reduction in viral RNA levels incubated for 72 hrs by qRT-PCR analysis. It is filed as toxicity, cell-based. To be noted: read-out: Ratio CC50/EC50. Put shortly:
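Selectivity index = CC50/EC50. CC50: Huh7.5 cells seeded at 3×10^4/cm², medium with compound added at 24 h, MTT read at 96 h. EC50: HCVcc-infected Huh7.5 cells treated for 72 h, HCV RNA by qRT-PCR normalised to GAPDH. Serial 1:5 dilutions in eight steps, Reed & Muench calculation, means ± SD of three independent experiments.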

Series [20] deals with Hepatitis C virus. Briefly: Antiviral activity against HCV expressing NS3 D168V mutant by qRT-PCR analysis based by Reed-Muench method. It is filed as functional, organism-based, Hepacivirus hominis. Put shortly:
as §3

The nature of series [21]: Cytotoxicity in African green monkey Vero cells assessed as reduction in cell viability. It is filed as cell-based. To be noted: chlorocebus sabaeus.
The test system of series [22] is Coxsackievirus B3. Briefly: Antiviral activity against Coxsackievirus B3 infected in Vero cells assessed as reduction in virus-induced cytopathic effect incubated for 48 hrs by Reed-Muench method. To be noted: Enterovirus B. It is filed as functional, organism-based.
A short description of series [23]: Selectivity index, ratio of CC50 for cytotoxicity in African green monkey Vero cells to EC50 for Antiviral activity against Coxsackievirus B3 infected in Vero cells. It is filed as toxicity, cell-based. The note with it: read-out: Ratio CC50/EC50.
Series [24] relates to Hepatitis C virus. Briefly: Antiviral activity against HCV expressing NS5B S282T mutant by qRT-PCR analysis based by Reed-Muench method. It is filed as functional, organism-based, Hepacivirus hominis. Put shortly:
as §3

Usually CC50 stands for the concentration that lowers cell viability or growth by half. What is called EC50 is the concentration needed to bring the measured effect to its halfway point. A word on the bioavailability: it is dose-corrected exposure relative to a reference, in per cent.

Activity calls are given as the source filed them. The calls are words filed in the database; no cut-off is given here.

Consider `NC(=O)c1ncn([C@@H]2O[C@H](CO)[C@@H](O)[C@H]2O)n1` [RIBAVIRIN], for which the CC50 in series [1] is more than 200000 nM. The selectivity ratio in series [2] is more than 6.

Turning to `CN(C)CCN(C)c1ccc(C#N)c(CN(C)c2ccc(Cl)cc2)c1`, the EC50 worked out at 506 nM in series [3] and 180 nM in series [7]. Besides, the selectivity ratio in [4] worked out at 30.6. In addition, the CC50 at 96 h in [5] was 15500 nM. The molecule further returned a bioavailability in [6] of less than 5%.

Regarding `Cc1nc(Nc2ncc(C(=O)Nc3c(C)cccc3Cl)s2)cc(N2CCN(CCO)CC2)n1`, the outcome in series [8] and in [9] was Active.

As for `CCOC(=O)C1=C[C@@H](OC(CC)CC)[C@H](NC(C)=O)[C@@H](N)C1` [OSELTAMIVIR], the CC50 in [10] is more than 640000 nM. Moreover, the EC50 in [11] was found to be 2140 nM. Also, in series [12], the selectivity ratio was more than 299.

Consider `CCC[C@H](NC(=O)[C@@H]1[C@H]2CCC[C@H]2CN1C(=O)[C@@H](NC(=O)[C@@H](NC(=O)c1cnccn1)C1CCCCC1)C(C)(C)C)C(=O)C(=O)NC1CC1` [TELAPREVIR], for which the EC50 came to 146 nM in [3], 1210 nM in series [17] and 7.8 nM in series [18]. The selectivity ratio in series [4] turned out to be 377. In addition, the outcome in series [13] was Active. In addition, the outcome in series [14], in series [15] and in series [16] was inactive. Also, in [5], the CC50 at 96 h is 55000 nM.

Consider `CN(C)CCN(C)c1ccc(C#N)c(CN2CCN(c3ccc(Br)cc3)CC2)c1`, for which the selectivity ratio in series [19] was determined as 503; in series [4], 128. Further, the EC50 in series [3] came to 104 nM; in series [7], 31 nM. The CC50 at 96 h in series [5] lay in the range of 13300 to 15600 nM. Besides, the Activity result in [7] (Hepacivirus hominis) was “Dose-dependent effect”.

For the molecule `Cc1ccc(NCc2cc(N3CCN(C)CC3)ccc2C#N)cc1`, the CC50 at 96 h in series [5] turned out to be 37400 nM. In series [6], this molecule displayed a bioavailability of less than 5%. The EC50 in series [7] came to 1620 nM.

Consider `COc1ccc2c(O[C@@H]3C[C@H]4C(=O)N[C@]5(C(=O)NS(=O)(=O)C6CC6)C[C@H]5/C=C/CCCCN(C)C(=O)[C@@H]4C3)cc(-c3nc(C(C)C)cs3)nc2c1C`, for which the EC50 was more than 1000 nM in [20] and 9.2 nM in series [18].

Turning to `Cc1cc(CCCOc2c(C)cc(-c3noc(C(F)(F)F)n3)cc2C)on1` [PLECONARIL], in series [21], the CC50 was more than 1050 nM. For the same molecule, the concentration for a half-maximal effect (EC50) in [22] turned out to be 2 nM. Moreover, in series [23], the selectivity ratio was more than 525.

`CC(C)OC(=O)[C@H](C)N[P@](=O)(OC[C@H]1O[C@@H](n2ccc(=O)[nH]c2=O)[C@](C)(F)[C@@H]1O)Oc1ccccc1` [SOFOSBUVIR]: the selectivity ratio was more than 4350 in [19] and more than 1920 in [4]. The EC50 amounted to 104 nM in [3], 148 nM in series [24], 46 nM in series [7] and 29.4 nM in series [18]. The CC50 at 96 h in series [5] is more than 200000 nM.

Values taken from ChEMBL document CHEMBL4613269, “2-((4-Arylpiperazin-1-yl)methyl)benzonitrile Derivatives as Orally Available Inhibitors of Hepatitis C Virus with a Novel Mechanism of Action” (J Med Chem, 2020).
